Data published in ChEMBL document CHEMBL4431326, “Tumor Targeting with Novel 6-Substituted Pyrrolo [2,3-d] Pyrimidine Antifolates with Heteroatom Bridge Substitutions via Cellular Uptake by Folate Receptor α and the Proton-Coupled Folate Transporter and Inhibition of de Novo Purine Nucleotide Biosynthesis” (J Med Chem, 2016).
Activity calls are given as the source filed them. No cut-off for these calls is given here.

Tests used:
[1] = Cytotoxicity in RFC-null Chinese hamster R2 cells assessed as reduction in cell viability measured after 96 hrs by Cell-Titer Blue fluorescence analysis; format: cell-based; settings: Cricetulus griseus, R2, 96 h
[2] = Cytotoxicity in PCFT-null Chinese hamster R2 cells assessed as reduction in cell viability measured after 96 hrs by Cell-Titer Blue fluorescence analysis; format: cell-based; settings: Cricetulus griseus, R2, 96 h
KB [3] = test: Antiproliferative activity against human KB cells expressing human RFC/FR-alpha/PCFT assessed as reduction in cell viability measured after 96 hrs by Cell-Titer Blue fluorescence analysis; format: functional, cell-based
KB [4] = test: Antiproliferative activity against human KB cells expressing human RFC/FR-alpha/PCFT assessed as reduction in cell viability measured after 96 hrs in presence of folic acid by Cell-Titer Blue fluorescence analysis; format: functional, cell-based
[5] = target: GAR transformylase/AICAR transformylase (Homo sapiens) (UniProt P31939+P22102); test: Inhibition of GARFTase/AICARFTase in human KB cells expressing RFC/FR-alpha/PCFT assessed as cell growth inhibition measured after 96 hrs in presence of 10 uM thymidine by Cell-Titer Blue fluorescence analysis; format: cell-based
Chain of GAR transformylase/AICAR transformylase (Homo sapiens) (P31939 whole entry, looked up, one chain of several): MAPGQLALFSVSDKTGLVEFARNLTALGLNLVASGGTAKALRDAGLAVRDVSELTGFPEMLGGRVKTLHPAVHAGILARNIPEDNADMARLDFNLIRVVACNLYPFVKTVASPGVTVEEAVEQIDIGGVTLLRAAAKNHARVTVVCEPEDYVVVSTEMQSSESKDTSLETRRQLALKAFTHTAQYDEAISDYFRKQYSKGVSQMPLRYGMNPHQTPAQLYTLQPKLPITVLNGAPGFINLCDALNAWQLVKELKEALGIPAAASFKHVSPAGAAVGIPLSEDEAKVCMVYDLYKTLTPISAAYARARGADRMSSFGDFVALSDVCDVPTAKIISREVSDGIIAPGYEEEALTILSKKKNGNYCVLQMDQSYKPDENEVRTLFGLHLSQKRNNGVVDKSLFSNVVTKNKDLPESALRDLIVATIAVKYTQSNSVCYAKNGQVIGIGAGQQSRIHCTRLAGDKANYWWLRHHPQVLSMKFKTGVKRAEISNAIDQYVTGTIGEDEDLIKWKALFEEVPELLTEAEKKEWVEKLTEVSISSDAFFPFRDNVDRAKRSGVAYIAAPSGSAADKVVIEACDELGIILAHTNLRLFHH

[6] = target: Bifunctional purine biosynthesis protein ATIC (Homo sapiens) (UniProt P31939); test: Inhibition of AICARFTase in human KB cells expressing RFC/FR-alpha/PCFT assessed as cell growth inhibition measured after 96 hrs in presence of 320 uM AICA by Cell-Titer Blue fluorescence analysis; format: cell-based
Chain of Bifunctional purine biosynthesis protein ATIC (Homo sapiens) (P31939 whole entry, looked up): as the sequence (P31939 whole entry, looked up, one chain of several) above

[7] = target: Folate receptor alpha (Homo sapiens) (UniProt P15328); test: Displacement of [3H]folic acid from human FR-alpha receptor expressed in Chinese hamster RT16 cells measured after 15 mins relative to folic acid; format: cell-based; set-up: concentration or dose not given beside the values
Chain of Folate receptor alpha (Homo sapiens) (P15328 25-234 limits assumed): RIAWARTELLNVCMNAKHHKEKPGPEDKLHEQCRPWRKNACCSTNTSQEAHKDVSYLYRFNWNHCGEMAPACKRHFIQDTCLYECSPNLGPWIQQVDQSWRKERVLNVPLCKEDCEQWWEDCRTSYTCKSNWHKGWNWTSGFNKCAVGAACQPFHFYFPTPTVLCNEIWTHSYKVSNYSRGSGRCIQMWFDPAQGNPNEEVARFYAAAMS

[8] = target: Folate receptor beta (Homo sapiens) (UniProt P14207); test: Displacement of [3H]folic acid from human FR-beta receptor expressed in Chinese hamster D4 cells measured after 15 mins relative to folic acid; format: cell-based
Chain of Folate receptor beta (Homo sapiens) (P14207 17-230 limits assumed): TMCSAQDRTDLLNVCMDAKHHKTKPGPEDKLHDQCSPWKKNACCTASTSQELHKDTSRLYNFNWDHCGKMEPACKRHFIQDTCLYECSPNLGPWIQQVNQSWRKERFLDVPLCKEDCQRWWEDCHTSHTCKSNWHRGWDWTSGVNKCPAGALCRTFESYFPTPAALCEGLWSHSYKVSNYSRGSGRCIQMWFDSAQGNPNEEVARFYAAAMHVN

[9] = target: T1, Proton-coupled folate transporter (Homo sapiens) (UniProt Q96NT5); test: Inhibition of [3H]MTX uptake at human PCFT expressed in Chinese hamster R2/PCFT4 cells at 10 uM and pH 5.5 measured after 5 mins; format: cell-based
T1 sequence (whole entry): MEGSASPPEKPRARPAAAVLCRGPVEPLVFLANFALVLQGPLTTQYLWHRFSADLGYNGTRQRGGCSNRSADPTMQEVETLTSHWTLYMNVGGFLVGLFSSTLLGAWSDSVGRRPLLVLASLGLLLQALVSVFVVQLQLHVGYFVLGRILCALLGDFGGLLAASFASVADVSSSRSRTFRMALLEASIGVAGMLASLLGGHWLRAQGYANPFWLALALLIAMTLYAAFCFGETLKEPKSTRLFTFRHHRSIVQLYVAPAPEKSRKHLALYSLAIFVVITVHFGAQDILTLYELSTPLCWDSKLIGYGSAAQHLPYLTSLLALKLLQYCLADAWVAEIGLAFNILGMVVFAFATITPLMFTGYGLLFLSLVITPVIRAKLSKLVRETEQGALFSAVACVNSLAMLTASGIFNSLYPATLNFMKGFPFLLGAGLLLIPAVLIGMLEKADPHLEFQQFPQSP

[10] = target: T1, Proton-coupled folate transporter (Homo sapiens); test: Inhibition of [3H]MTX uptake at human PCFT expressed in Chinese hamster R2/PCFT4 cells at 10 uM and pH 6.8 measured after 5 mins; format: cell-based
[11] = target: T1, Proton-coupled folate transporter (Homo sapiens); test: Inhibition of [3H]MTX uptake at human PCFT expressed in Chinese hamster R2/PCFT4 cells at 1 uM and pH 5.5 measured after 5 mins; format: cell-based
[12] = target: T2, Trifunctional purine biosynthetic protein adenosine-3 (Homo sapiens, UniProt P22102); test: Inhibition of recombinant N-terminal 6His-tagged human GARFTase assessed as formation of 5,8-dideazafolate from 10-formyl-5,8-dideazafolic acid measured at every 15 seconds over 20 min by spectrophotometric analysis
T2 sequence (P22102 whole entry): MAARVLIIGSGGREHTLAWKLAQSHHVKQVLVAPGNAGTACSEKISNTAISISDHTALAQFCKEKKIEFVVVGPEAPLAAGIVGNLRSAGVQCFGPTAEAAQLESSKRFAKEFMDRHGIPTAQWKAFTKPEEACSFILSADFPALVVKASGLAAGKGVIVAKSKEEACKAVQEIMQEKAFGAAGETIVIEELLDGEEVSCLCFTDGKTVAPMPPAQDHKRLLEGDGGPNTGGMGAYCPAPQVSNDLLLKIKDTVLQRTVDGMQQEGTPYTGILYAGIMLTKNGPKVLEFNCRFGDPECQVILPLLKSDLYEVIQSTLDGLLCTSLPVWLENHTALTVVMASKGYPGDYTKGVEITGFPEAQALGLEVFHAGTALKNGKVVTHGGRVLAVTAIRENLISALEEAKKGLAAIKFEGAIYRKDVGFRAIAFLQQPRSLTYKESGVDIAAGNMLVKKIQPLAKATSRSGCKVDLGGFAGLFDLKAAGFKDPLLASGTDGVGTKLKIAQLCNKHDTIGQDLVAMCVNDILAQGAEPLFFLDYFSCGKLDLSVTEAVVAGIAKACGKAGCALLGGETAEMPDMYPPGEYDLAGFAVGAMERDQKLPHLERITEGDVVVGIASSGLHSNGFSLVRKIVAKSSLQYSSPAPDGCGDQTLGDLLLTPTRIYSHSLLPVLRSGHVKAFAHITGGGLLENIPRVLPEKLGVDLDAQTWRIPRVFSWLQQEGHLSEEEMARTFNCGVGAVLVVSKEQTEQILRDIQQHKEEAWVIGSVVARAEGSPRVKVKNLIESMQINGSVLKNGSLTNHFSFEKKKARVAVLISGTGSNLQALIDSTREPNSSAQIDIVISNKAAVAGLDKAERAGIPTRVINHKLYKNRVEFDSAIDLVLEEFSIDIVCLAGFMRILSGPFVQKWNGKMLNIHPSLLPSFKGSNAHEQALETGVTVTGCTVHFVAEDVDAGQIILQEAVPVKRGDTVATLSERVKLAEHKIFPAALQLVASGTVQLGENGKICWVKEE

IGROV-1 [13] = test: Antiproliferative activity against human IGROV1 cells expressing human FR-alpha/PCFT assessed as reduction in cell viability measured after 96 hrs by Cell-Titer Blue fluorescence analysis; format: functional, cell-based; settings: IGROV-1, 96 h
IGROV-1 [14] = test: Antitumor activity against human IGROV1 cells xenografted into folate-deficient diet fed SCID mouse assessed as tumor growth delay at 150 mg/kg, iv administered […] post 2 days of tumor implantation; format: functional
Summary of the method: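 Female NCR SCID mice, 11 weeks, ~20 g, on folate-deficient or standard diet from 14 days pre-implant; bilateral s.c. IGROV1 fragments (30–60 mg); 5 mice/group; tail-vein dosing from day 2 (Q3d schedules) in 5% ethanol, 1% Tween-80, 0.5% NaHCO3, water, pH 6.5; caliper mass (a×b²)/2; T/C and T−C delay.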

IGROV-1 [15] = test: Antitumor activity against human IGROV1 cells xenografted into folate-deficient diet fed SCID mouse assessed as tumor cell kill at 150 mg/kg, iv administered […] post 2 days of tumor implantation measured on day 20; format: functional
[16] = Toxicity in standard diet fed SCID mouse xenografted with human IGROV1 cells assessed as body weight loss at 96 and 150 mg/kg, iv administered qd for 4 times post 2 days of tumor implantation measured during compound treatment; format: organism-based; settings: in vivo, 48 h

Nc1nc2[nH]c(CCNc3ccc(C(=O)N[C@@H](CCC(=O)O)C(=O)O)cc3)cc2c(=O)[nH]1
IC50 [1]: > 1 µM
IC50 [2]: > 1 µM
IC50 (KB [3]): 0.00032 µM
IC50 (KB [4]): 0.666 µM
inhibition [5]: Active
inhibition [6]: Active
inhibition [7]: 60 to 110%
inhibition [8]: 60 to 110%
inhibition [9]: 80 to 90%
inhibition [10]: 40 to 60%
inhibition [11]: 30 to 60%
Ki [12]: 0.059 µM
IC50 (IGROV-1 [13]): 0.0027 µM
Time (IGROV-1 [14]): 15 days
LCK (IGROV-1 [15]): 2.3
Activity [16]: Non-Toxic
